Source: PubChem BioAssay (Sanford-Burnham Center for Chemical Genomics)
APJ antag: antagonists of human apelin receptor APJ, primary screen, CHO-K1 cells, beta-arrestin complementation, luminescence; AID 2521, 2010; inhibition, % at 20 µM; hit rate 0.32% among 330,000;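 active = inhibition above about 40% at 20 µM, limit read from the data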;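 note: cells challenged with 10 nM apelin-13 agonist together with compound; plate controls were apelin-13 plus DMSO wells for no effect and DMSO wells lacking apelin-13 for full effect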
EBI2 antag: EBI2 receptor antagonists, beta-arrestin recruitment, primary screen, cell-based, luminescence, 7a,25-OHC stimulation, uHTS. 7a,25-OHC stimulated. inhibition, % at 5 µM. AID 651636, 2012. G-protein coupled receptor 183 (Homo sapiens), P32249. hit rate 0.81% among 360,000; in the data active = inhibition above about 38%;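 note: enzyme fragment complementation signal reports receptor beta-arrestin coupling in cells; 0% = agonist plus DMSO wells and 100% = wells without agonist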
CCR6 antagonist: CCR6 receptor antagonists, primary screen, cell-based, CHO-K1, luminescence, beta-arrestin, uHTS; CHO-K1 CCR6 PathHunter beta-arrestin, CCL20-stimulated; inhibition, % at 20 µM; hit rate 0.49% among 340,000;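 active = compounds whose inhibition of the agonist-driven luminescence signal at 20 µM reaches about 50%, limit read from the data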;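 note: cells stimulated with CCL20 at 14 nM final; plate controls were DMSO with CCL20 for no effect and DMSO without agonist for full effect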
CXCR6 inh: CXCR6 receptor inhibitors, primary screen, cell-based, beta-arrestin, luminescence, CHO-K1 PathHunter, 1536-well; C-X-C chemokine receptor type 6 (Homo sapiens), O00574; inhibition, % at 20 µM; hit rate 0.36% among 360,000; AID 602244, 2012; in the data active = inhibition above about 34%, passing the limit was not always enough;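 note: antagonist mode with CXCL16 agonist at 10 nM final; 0% = 10 nM CXCL16 with DMSO and 100% = unstimulated wells without agonist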
Target sequence (O00574 whole entry, looked up): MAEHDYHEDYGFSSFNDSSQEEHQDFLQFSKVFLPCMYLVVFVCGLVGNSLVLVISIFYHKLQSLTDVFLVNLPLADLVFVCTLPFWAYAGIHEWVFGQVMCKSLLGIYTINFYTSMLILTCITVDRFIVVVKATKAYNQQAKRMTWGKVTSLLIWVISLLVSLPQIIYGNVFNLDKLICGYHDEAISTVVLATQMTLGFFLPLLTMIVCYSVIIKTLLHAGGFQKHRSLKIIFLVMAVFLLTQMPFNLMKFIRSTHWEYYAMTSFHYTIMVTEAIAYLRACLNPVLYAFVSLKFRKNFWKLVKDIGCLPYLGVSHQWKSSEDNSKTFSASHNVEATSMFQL
TAG inh: inhibitors of triacylglycerol accumulation, primary screen, cell-based, uHTS, fluorescence, H9c2; H9c2 cells, Nile Red lipid (TAG) fluorescence; cells loaded with 200 µM oleic acid; inhibition, % at 12.5 µM; hit rate 0.66% among 230,000; AID 651582, 2012;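 active = pattern-corrected inhibition of lipid staining of at least 50% with the nuclear-stain viability signal not falling by more than 50%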;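 note: 0% = DMSO wells and 100% = triacsin C control wells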
APJ ag: agonists of human apelin receptor APJ, primary screen, CHO-K1 cells, PathHunter beta-arrestin, luminescence. P35414. 0% DMSO wells, 100% apelin. activation, % at 20 µM. hit rate 0.11% among 330,000;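 active = activation more than six SD over the plate average, tested at 20 µM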;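 note: 0% = DMSO alone and 100% = apelin-13 at 10 nM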
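Assay system: engineered CHO-K1 APJ arrestin reporter cells; Amount: 1000 CHO-K1 reporter cells seeded per well; Dosing: one dose, 20 µM compound, 1% DMSO; Times: compound stimulation 90 min at 25 °C, detection 60 min; Measured by: luminescent beta-gal fragment complementation, chemiluminescent substrate; Read-out: APJ–arrestin association signal; Controls: DMSO vs Apelin-13 10 nM.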
EBI2 conf: EBI2 antagonist hit retest, beta-arrestin, confirmation, cell-based, single concentration, luminescence, 7a,25-OHC stimulation. shares compounds with EBI2 antag. 7a,25-OHC antagonism. inhibition, % at 5 µM. hit rate 29% among 2,400. AID 651997, 2013;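 active = inhibition of at least 50%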
EBI2 agonist: EBI2 agonist activity of antagonist hits, confirmation, counter-screen for EBI2 antagonist project, cell-based, single concentration, agonist mode, luminescence; AID 652000, 2013; shares compounds with EBI2 antag; EBI2-expressing cells, 60 min; 0% vehicle, 100% 7α,25-dihydroxycholesterol control; activation, % at 5 µM; 2,400 tested, under 10 active;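 active = activation of at least 50%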
bGal counter: E. coli beta-galactosidase enzyme inhibition, confirmation, counter-screen for EBI2 antagonist project, biochemical, luminescence, single concentration | AID 652176, 2013 | shares compounds with EBI2 antag | hit rate 1% among 2,400 | inhibition, % at 5 µM | purified beta-galactosidase, luminescent Galacton Star, 15 min;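 active = replicate-average signal at least 3 plate SD below neutral wells, shown as high inhibition, flagging enzyme-inhibiting false positives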;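 note: 0% = DMSO wells with enzyme and 100% = wells lacking enzyme; higher means stronger loss of beta-gal luminescence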
The depositor's hits bear a star; x = not tested or not shown. Hits are enriched below; roughly 1.9% of the tested compounds scored in any of these assays.

SMILES	APJ antag	EBI2 antag	CCR6 antagonist	CXCR6 inh	TAG inh	APJ ag	EBI2 conf	EBI2 agonist	bGal counter
CC(=O)c1ccc(NC(=O)C(C)n2nc(-c3ccccc3)c3cc(Cl)ccc32)cc1 (centres undefined)	13	44*	0	-7	35	1	7	-1	-7
COC(=O)/C=C1\SC(=NC(=O)c2ccc(-c3ccccc3)cc2)NC1=O	4	9	12	0	3	-3	x	x	x
Cn1ccc2ccc(C3=CC(=O)C[C@H](c4ccc(F)cc4)C3)cc21	27	55*	6	7	11	-3	48	-1	-3
COC(C(=O)N/N=C(\C)c1ccc(C(C)(C)C)cc1)c1ccccc1 (centres undefined)	-14	65*	17	5	-3	-5	24	-1	-10
COc1ccc(C(=O)C2CCCN(C(=O)/C=C/c3cnc[nH]3)C2)c(C)c1 (centres undefined)	-28	7	-4	2	5	-6	x	x	x
CCN(C[C@H]1N[C@@](Cc2ccccc2)(C(=O)OC)[C@H]2C(=O)N(C)C(=O)[C@@H]12)C(=O)C1CCCCC1	2	-1	-6	-1	0	-1	x	x	x
O=C(/C=C/c1ccccc1)NCCSCc1ccc(Cl)cc1	5	52*	11	-7	x	-10	15	-2	-9
CN1CCN(c2ccccc2NC(=O)c2ccc(Br)o2)CC1	-2	6	0	-8	21	-3	x	x	x
CCOc1cc(/C=N/NC(=O)c2ccc(CN3CCOCC3)cc2)ccc1OCc1ccccc1	-3	55*	-4	1	x	4	60*	-1	-20
O=C(NCc1ccccc1)c1ccc(C(=O)NCc2ccccc2)cc1	x	47*	2	8	12	x	1	-1	-11
Cc1[nH]c2ccccc2c1/C=N/NS(=O)(=O)c1ccccc1	-7	1	2	0	-3	-1	x	x	x
CN1CCN(C(=O)c2cnc(Cc3c[nH]c4ccccc34)c(I)c2)CC1	x	2	x	6	-5	x	x	x	x
Cc1ccc(CCNC(=O)C23CN(Cc4ccccc4)CC2C(c2ccc([N+](=O)[O-])cc2)=NO3)cc1 (centres undefined)	-17	65*	2	1	-5	8	43	-1	-1
O=C(NC(Nc1nc2ccc([N+](=O)[O-])cc2s1)(C(F)(F)F)C(F)(F)F)c1cccnc1	14	-8	30	14	-9	-4	x	x	x
COc1ccccc1NC(=O)c1ccc(Br)c(S(=O)(=O)N2CCCC2)c1	-2	-4	-1	6	-26	1	x	x	x
COc1cc(-c2coc3c(C(=O)NCc4ccncc4)cccc23)ccc1O	x	11	x	-11	-5	x	x	x	x
COc1ccc(C2=CN(Cc3ccccc3)CCC2=O)cc1	-7	24	0	8	x	-2	x	x	x
COc1ccc(COC(=O)C2CCN(C(=O)c3ccc(Cl)cc3)CC2)cc1F	11	49*	27	4	-8	-5	49	0	0
N#CCC(=N)N1CCN(c2ccc(Cl)cc2)CC1	-11	-2	14	-6	11	-2	x	x	x
O=C(COC(=O)c1ccco1)NCC1CCCCC1	6	2	-7	-1	-4	10	x	x	x
CCOC(=O)N1CCN(C(=O)/C=C/c2cccc([N+](=O)[O-])c2)CC1	2	48*	8	-6	x	1	26	-1	-11
Cc1ccc(NC(=O)N2CCC(C(=O)c3ccc(F)cc3)CC2)cc1	3	41	3	-2	x	3	x	x	x
O=C(/C=C/c1ccc2ccccc2n1)N1CCN(c2ccccc2)CC1	-8	2	9	8	4	-2	x	x	x
